Source: article PMC3103858 (Chemistry & biology, 2011)

Tests used:
[1] = system: p53-dependent p21 luciferase activity; assay: p21 luciferase assay of doxorubicin-induced p53 activation in U2OS cells; type: cell-based, human
U2OS cells = assay: BRDU incorporation cell cycle assay; type: cell-based, human
Summary of the method: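 U2OS cells in DMEM with 10% FBS were seeded at 1×10^5/ml. After 12 h, they got test compound (50 μM) with or without doxorubicin (5 μM); DMSO and untreated cells were controls. BrdU was added for the 24 h treatment. Cells were fixed, probed with anti-BrdU antibody, then peroxidase. Colour was developed with TMB, stopped, and read as OD at 450 nm.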

p53 [2] = assay: western blot analysis of doxorubicin-treated U2OS cells; type: cell-based, human
Summary of the method: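 U2OS cells were grown in DMEM with 10% FBS and antibiotics, then exposed 24 h to doxorubicin ± test compound (50 or 100 μM). Lysates were sonicated and cleared at 14,000 rpm for 30 min at 4°C. 30–50 μg protein was run on SDS-PAGE and moved to nitrocellulose, blocked in 5% milk/PBS, probed with primary then HRP secondary (60 min, RT), and developed by ECL.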

p53 binding to CBP = p53 binding to CBP (Homo sapiens, UniProt Q92793); assay: HA-CBP and Flag-p53 pull-down assay in HEK 293T cells; type: cell-based; settings: HA-CBP and Flag-p53 over-expressed in 293T cells, doxorubicin treatment
Summary of the method: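 HEK 293T cells were co-transfected with HA-CBP and Flag-p53 (Fugene 6), then treated with test compound at several concentrations, with or without doxorubicin. CBP was immunoprecipitated on HA-agarose beads. Co-precipitated p53 was detected by western blot with anti-Flag antibody.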

p53 target genes = assay: RT-PCR array analysis of p53 target genes in U2OS cells; type: cell-based, human
[3] = system: primary neonatal rat cardiomyocytes; assay: TUNEL apoptosis assay in cardiomyocytes; type: cell-based
Summary of the method: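 Ventricular myocytes came from 1–2-day-old Sprague-Dawley rats: trypsin overnight at 4°C, collagenase 45 min at 37°C, two preplating rounds. Cells were grown in DMEM/F12 with 10% horse serum and 5% FCS, switched after 48 h to DMEM/F12 with 1% ITS and 0.1% BSA. Doxorubicin was given 24 h ± test compound. Cells on coverslips were fixed in 4% PFA/PBS, permeabilised with 0.5% Tween 20 for 10 min, and TUNEL-labelled with FITC-nucleotide. Triplicates on three days.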

p53 [4] = assay: immunoblot of doxorubicin-treated cardiomyocytes; type: cell-based; settings: primary neonatal rat cardiomyocytes
Summary of the method: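 Neonatal rat ventricular myocytes (1–2-day-old Sprague-Dawley pups) were isolated by trypsin then collagenase digestion and enriched by two preplating rounds. They were cultured in DMEM/F12 with 10% horse serum and 5% FCS, then after 48 h in DMEM/F12 with 1% ITS and 0.1% BSA. Cells were exposed to doxorubicin with or without test compound and immunoblotted for activated p53 and H2AX Ser139 phosphorylation.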

CBP/p300 = type: biochemical; settings: histone H3 peptide substrate; data not shown
[5] = U2OS cells, 50 or 100 μM, 24 hours
[6] = nuclear extracts from U2OS cells

Sequence of p53 binding to CBP (Q92793 whole entry): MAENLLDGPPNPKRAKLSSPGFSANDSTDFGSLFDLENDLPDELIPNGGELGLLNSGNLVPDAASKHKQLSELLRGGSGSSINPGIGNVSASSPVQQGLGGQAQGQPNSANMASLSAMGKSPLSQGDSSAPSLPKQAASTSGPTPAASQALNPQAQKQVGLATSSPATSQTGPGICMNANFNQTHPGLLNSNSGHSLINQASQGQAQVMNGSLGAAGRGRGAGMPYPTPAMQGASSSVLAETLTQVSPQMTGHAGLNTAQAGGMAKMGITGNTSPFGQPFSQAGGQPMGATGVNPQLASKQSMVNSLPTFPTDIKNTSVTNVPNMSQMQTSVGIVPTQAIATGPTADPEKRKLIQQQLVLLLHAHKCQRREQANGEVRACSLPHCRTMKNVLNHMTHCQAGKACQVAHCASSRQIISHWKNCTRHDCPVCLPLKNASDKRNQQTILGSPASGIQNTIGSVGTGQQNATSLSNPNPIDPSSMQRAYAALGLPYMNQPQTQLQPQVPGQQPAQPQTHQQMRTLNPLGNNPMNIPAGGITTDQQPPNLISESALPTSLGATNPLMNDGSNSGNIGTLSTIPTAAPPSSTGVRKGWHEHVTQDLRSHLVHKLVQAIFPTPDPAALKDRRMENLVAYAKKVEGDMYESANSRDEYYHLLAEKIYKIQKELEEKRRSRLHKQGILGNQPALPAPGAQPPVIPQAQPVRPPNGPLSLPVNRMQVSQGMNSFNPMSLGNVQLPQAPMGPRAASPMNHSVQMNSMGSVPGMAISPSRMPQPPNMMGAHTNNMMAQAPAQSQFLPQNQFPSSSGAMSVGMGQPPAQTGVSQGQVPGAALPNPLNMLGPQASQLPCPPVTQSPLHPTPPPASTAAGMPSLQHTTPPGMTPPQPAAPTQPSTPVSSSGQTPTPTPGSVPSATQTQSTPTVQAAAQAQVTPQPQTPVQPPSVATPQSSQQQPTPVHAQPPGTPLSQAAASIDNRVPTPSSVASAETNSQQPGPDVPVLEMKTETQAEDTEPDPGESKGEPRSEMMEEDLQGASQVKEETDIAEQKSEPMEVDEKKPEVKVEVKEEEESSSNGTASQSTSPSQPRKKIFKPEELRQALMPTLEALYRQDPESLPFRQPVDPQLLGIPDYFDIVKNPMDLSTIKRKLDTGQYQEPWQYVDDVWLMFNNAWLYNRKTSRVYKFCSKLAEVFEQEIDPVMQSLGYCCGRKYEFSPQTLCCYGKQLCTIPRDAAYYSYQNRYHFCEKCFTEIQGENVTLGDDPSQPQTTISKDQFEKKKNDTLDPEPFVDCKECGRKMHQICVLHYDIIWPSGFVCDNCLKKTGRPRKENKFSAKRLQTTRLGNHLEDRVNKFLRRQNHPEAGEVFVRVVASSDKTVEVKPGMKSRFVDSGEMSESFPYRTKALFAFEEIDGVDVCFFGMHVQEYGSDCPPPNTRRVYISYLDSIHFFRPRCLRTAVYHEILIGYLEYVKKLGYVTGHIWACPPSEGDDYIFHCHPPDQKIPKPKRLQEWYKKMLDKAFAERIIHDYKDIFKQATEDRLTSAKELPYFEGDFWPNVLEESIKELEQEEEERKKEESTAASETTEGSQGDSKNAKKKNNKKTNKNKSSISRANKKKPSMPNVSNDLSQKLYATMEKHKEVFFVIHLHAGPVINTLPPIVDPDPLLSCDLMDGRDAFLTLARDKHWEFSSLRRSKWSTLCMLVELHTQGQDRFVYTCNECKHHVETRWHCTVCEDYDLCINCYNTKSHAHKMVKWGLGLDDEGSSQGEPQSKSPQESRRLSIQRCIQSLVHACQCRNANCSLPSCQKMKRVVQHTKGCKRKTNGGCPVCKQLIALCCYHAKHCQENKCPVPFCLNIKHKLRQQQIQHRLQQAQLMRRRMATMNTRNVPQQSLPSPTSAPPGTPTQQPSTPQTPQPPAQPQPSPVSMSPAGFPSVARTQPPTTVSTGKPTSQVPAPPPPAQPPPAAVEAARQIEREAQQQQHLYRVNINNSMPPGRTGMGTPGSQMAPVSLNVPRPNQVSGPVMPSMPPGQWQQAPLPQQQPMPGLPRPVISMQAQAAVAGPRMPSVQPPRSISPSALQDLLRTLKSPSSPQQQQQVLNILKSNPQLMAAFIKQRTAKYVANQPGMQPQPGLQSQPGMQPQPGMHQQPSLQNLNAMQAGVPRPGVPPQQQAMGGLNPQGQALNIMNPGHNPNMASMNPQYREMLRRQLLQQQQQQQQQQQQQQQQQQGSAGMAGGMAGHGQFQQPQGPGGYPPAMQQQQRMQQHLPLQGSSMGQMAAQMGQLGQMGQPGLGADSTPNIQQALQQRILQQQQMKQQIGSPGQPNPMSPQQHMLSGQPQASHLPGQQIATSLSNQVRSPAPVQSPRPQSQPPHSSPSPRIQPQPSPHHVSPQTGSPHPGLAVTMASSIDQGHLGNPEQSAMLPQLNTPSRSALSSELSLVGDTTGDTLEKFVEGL

Compound | IC50 ([1]; Homo sapiens, U2OS, read-out: IC50 inhibition of p53-induced p21 activation) | suppression of p21 expression ([1]; U2OS cells, doxorubicin, 50 μM) | prevention of doxorubicin-induced cell cycle arrest (BRDU incorporation) (U2OS cells; 50 μM compound, doxorubicin 5 μM, U2OS cells, 24 hours) | toxicity to the cells (U2OS cells; U2OS cells, 50 μM) | expression of p53 target genes p21, PUMA and 14-3-3s induced by doxorubicin (p53 [2]; [5]) | levels of p53 protein, p53S15p and p53K382ac induced by doxorubicin (p53 [2]; [5]) | level or functional phosphorylation state of ATM and CHK1 (p53 [2]; U2OS cells, doxorubicin) | H3 acetylation at Lys9 (p53 [2]; [6]) | histone H3 phosphorylation at Ser10 (p53 [2]; [6]) | inhibition of p53 binding to CBP (p53 binding to CBP) | doxorubicin-induced expression of p53 target genes (CCNE2, CCNG2, CDC2, CDC25A, CDKN1A, CDKN2A, GADD45A, E2F1, E2F3, PCNA, SESN1, SESN2) (p53 target genes) | toxicity of its own [3] | inhibition of doxorubicin-induced apoptosis ([3]; doxorubicin 24 hours) | doxorubicin induced p53 activation (p53 [4]) | H2AX phosphorylation at Ser139 (p53 [4]; doxorubicin) | direct inhibition of lysine acetyltransferase activity (CBP/p300) | decrease of BRDU incorporation (U2OS cells; doxorubicin treatment of U2OS cells)
Cc1cc(N=Nc2cc(S(=O)(=O)O)c(C)cc2C)c(N)cc1O [Ischemin / MS120, 5-(2-amino-4-hydroxy-5-methyl-phenylazo)-2,4-dimethyl-benzenesulfonic acid] | 5 µM | nearly completely suppresses | almost completely prevented | not toxic | significantly decreased | marked reduction | did not affect | decrease | increase | inhibiting in a dose-dependent manner | differentially reduce | no toxicity of its own | effectively inhibit | able to inhibit | did not alter | ruled out | –
COc1cccc2c1C(=O)c1c(O)c3c(c(O)c1C2=O)C[C@@](O)(C(=O)CO)C[C@@H]3O[C@H]1C[C@H](N)[C@H](O)[C@H](C)O1 [doxorubicin, reference compound] | – | – | – | – | – | – | – | – | – | – | – | – | – | – | – | – | 45%
